# Screening results from PubChem.
# FLuc act counter: affects firefly luciferase, flagging false hits in luciferase stimulation screens. ATPlite luciferase biochemical, luminescence, 10 min; 0 = ATP-free wells, 1 = DMSO control. activation factor at 10 µM. 200,000 tested, under 10 active;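 active = luciferase activation factor, scaled between plate controls, of at least 2 with compound at 10 µM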
# Target sequence (P08659 whole entry, looked up): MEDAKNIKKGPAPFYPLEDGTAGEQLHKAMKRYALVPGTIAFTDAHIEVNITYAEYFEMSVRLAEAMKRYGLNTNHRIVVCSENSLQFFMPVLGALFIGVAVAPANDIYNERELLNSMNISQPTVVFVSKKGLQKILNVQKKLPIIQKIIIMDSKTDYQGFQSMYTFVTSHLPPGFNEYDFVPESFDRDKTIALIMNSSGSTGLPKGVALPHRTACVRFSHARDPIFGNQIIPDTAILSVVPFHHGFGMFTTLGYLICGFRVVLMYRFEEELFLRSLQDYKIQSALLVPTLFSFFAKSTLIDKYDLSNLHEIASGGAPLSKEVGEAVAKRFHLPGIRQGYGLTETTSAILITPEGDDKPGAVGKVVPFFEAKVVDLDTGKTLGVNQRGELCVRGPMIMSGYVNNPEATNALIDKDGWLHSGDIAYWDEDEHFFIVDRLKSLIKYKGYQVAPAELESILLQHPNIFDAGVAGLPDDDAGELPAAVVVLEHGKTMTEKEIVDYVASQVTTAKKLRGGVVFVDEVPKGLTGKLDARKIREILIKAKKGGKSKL
#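 System: Luciferase/luciferin detection reagent, cell-free biochemical luciferase assay | Medium: PBS buffer for ATP | Dosing: Test compounds dosed from 2 mM stocks in 100% DMSO | Timing: 10 min at ambient temperature | Signal: Luminescence measurement of luciferase light output | Evaluation: Luciferase activation, seen as luminescence increase over controls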
# NF-kB neuron act: compounds increasing NF-kB expression in human neuronal cells | NF-kB reporter expression; active compounds read high | fold change at 12.5 µM | hit rate 1.6% among 190,000; in the data active = fold change above about 3.3
# APP 5'UTR act: activates APP 5'UTR luciferase reporter. SH-SY5Y APP 5'UTR luciferase reporter, luminescence; zero percent = DMSO vehicle wells. activation, % at 2 µM. hit rate 1% among 190,000;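 active = activation above a set limit, based on mean plus 3 SD of controls, cut at about 140% in these data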
# STAT1 act: increases IFN-gamma driven STAT1 reporter signal. NIH 3T3 STAT1-luciferase reporter, luminescence; 100% = IFN-gamma alone, no compound. activation (% of control), % at 5.5 µM. hit rate 2.6% among 200,000. AID 932;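 active = activation above the screen-wide mean activation plus 3 SD, cut at about 130% in these data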;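 also: raw ratio to IFN-gamma control signal so 100% means no change and 0% no light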
# FLuc inhib CS: Photinus pyralis luciferase inhibition counter-screen; inhibition, % at 10 µM; hit rate 1.5% among 200,000; ATPLite firefly luciferase biochemical luminescence, 10 min; P08659;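 active = inhibition above about 50% when tested at 10 µM, limit read from the data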
# The depositor's hits bear a star; nt = not tested or not shown. A selection: hits, their analogues and other compounds. The true share with any hit is near 4.1%.
SMILES,FLuc act counter,NF-kB neuron act,APP 5'UTR act,STAT1 act,FLuc inhib CS
O=C(NC1CCCC1)c1n[nH]c2ccccc12,0.8,1.28,69.1,137.7*,18.5
COc1ccc(C(CC(=O)c2ccc(C)cc2)C(C#N)C#N)cc1OC (stereo not drawn),1,0.53,-4.6,98.5,-1.4
O=C(Nc1cccc(O)c1)C(=O)Nc1ccccn1,0.2,2.9,154.8*,120.4,83.8*
CN(C)/C=C/C(=O)c1cnc(-c2cccc(Cl)c2)s1,0.8,2.6,56.8,137.5*,20.4
CCCCCCCCCCCC(=O)NC1CCS(=O)(=O)C1 (stereo not drawn),1,0.9,-11.3,107.5,-1.2
CCOC(=O)c1ccc(Oc2nc(OC)cc(OC)n2)cc1,1,1.23,-7.2,98.5,-3.5
O=C(N=Nc1c(O)[nH]c2ccccc12)c1cccs1,0.1,5.62*,154.3*,140.7*,89.3*
CN1CCN(C=Nc2nc3ccccc3nc2N2CCCC2)CC1,1.1,0.85,-11.8,97.4,-5.8
O=C(c1ccco1)N1CCn2c1nc1ccccc12,0.8,2.02,-5.5,125.1,23.6
c1csc(C2Nc3ccccc3-c3nc4ccccc4n32)c1 (stereo not drawn),1,1.74,47.3,127.5,1.6
CC1(C)Cc2nc3sc4c(SCC(=O)NCc5ccccc5)ncnc4c3cc2CO1,0.8,3.85*,-66.8,128.7*,20.4
Cc1ccc(C(=O)CSC2=C(C#N)C(c3ccco3)C3=C(CCCC3=O)N2)cc1 (stereo not drawn),1,1.57,-46.5,102.9,0.1
Cc1c(C)n(CC(O)CN2C(=O)c3ccccc3S2(=O)=O)c2ccccc12 (stereo not drawn),1.1,0.91,-10.9,94.5,-9.5
CCCOc1ccc(-c2cn3ccccc3n2)cc1[N+](=O)[O-],0.2,4.13*,142.2*,120.1,77.5*
COc1ccc(Nc2ccc3c(c2)=NC2(CCCCC2)[N+]=3[O-])cc1,0.9,1.11,-49.2,121.4,8.7
CCCS(=O)(=O)NCc1cn2cccc(C)c2n1,1.1,1.15,19.0,102.9,-6.8
Oc1ccc(NC(=S)N=Nc2c(O)[nH]c3ccccc23)cc1,1,0.71,38.5,144.6*,-4.4
CCC(=O)Nc1ccc(C(=O)OCc2ccccc2Cl)cc1,1,1.6,45.2,137.0*,-4.8
CCOc1ccc2nc(NC(=O)c3cccnc3)sc2c1,0.4,2.47,111.2,132.5*,60.1*
c1coc(-c2nnc(-c3ccc4c(c3)OCO4)o2)c1,0.6,2.62,88.2,132.6*,37.5
CCOc1cc(/C=N/NC(=O)Nc2ccccc2)ccc1O,0.6,2.8,68.8,126.7,35.7
COc1ccc(NC(=O)c2ccccc2)c([N+](=O)[O-])c1,0.9,1.17,48.8,131.6*,11.4
Nc1nc2ccccc2n1C(=O)CCc1ccccc1,0.8,2.62,49.5,136.5*,17.3
Cc1ccc(/C=N/NC(=O)c2cc(C3CC3)nc3ccccc23)o1,1,1.01,-28.4,98.5,-2.0
CC1(C)CC(=O)c2cnc(N3CCc4ccccc4C3)nc2C1,0.9,1.75,-3.9,132.7*,11.5
SMILES,FLuc act counter,NF-kB neuron act,APP 5'UTR act,STAT1 act,FLuc inhib CS
CC(C)COC(=O)Nc1nnc(Cc2ccccc2)s1,1,2.41,-11.3,133.3*,-3.4
CC(C)=NN/C(N)=N/C(=S)Nc1ccc(C)cc1,0.5,1.84,-20.6,107.8,54.0*
COc1ccc(Cl)cc1NC(=O)CN1CCC(n2nnc3cc(F)ccc32)CC1,1,1.19,-0.5,90.7,-4.1
O=C(NCCSc1ccccn1)c1ccc(Cl)cc1Cl,0.7,4.55*,120.3,124.8,29.0
Cc1ccccc1NC(=O)c1csc2c1CCCC2,0.8,1.67,25.5,116.9,18.5
Cc1ccc(N2CCN(c3ccc(NCc4nc5ccccc5n4C)cc3)CC2)cc1,1,0.96,-14.8,98.9,-3.7
COCC(C)N1CC(O)=C(c2nc(-c3ccc(Cl)cc3)cs2)C1=N (stereo not drawn),1.1,1.04,19.9,109.6,-8.8
Cc1ccc(-c2cc(-c3ccccc3C)[nH]n2)c(O)c1,0.9,6.29*,120.5,94.4,8.8
CC(=O)c1ccc(NC(=O)Nc2ccc3c(c2)nc(C)n3C)cc1,0.9,1.95,41.4,128.2,8.4
CCN(CC(=O)Nc1cccc(OC)c1)C(=O)C1CCN(C(=O)Nc2ccccc2)CC1,1.1,0.82,3.8,100.0,-6.4
CCOC(=O)c1nn(-c2ccc3c(c2)OCCO3)cc1O,0.2,1.14,157.8*,96.2,83.8*
CC1CCc2nc(NC(=O)Nc3ccc4c(c3)OCO4)sc2C1 (stereo not drawn),0.5,2.11,37.3,126.2,53.3*
O=C(NC1=NCCS1)c1cc(-c2ccc(F)cc2)nc2ccccc12,0.9,0.99,-11.2,104.2,13.3
Oc1ccc(Br)cc1-c1cc(-c2ccc(Cl)cc2)n[nH]1,1,1.17,4.4,98.3,2.7
COC(=O)c1c(C)[nH]c(-c2csc(N)n2)c1C,1,1.53,-12.5,115.9,3.3
CCOc1ccc(NC(=O)c2ccc(CC)s2)c([N+](=O)[O-])c1,1,1.81,78.6,132.9*,2.1
Cc1ccc2nc(-c3ccc(NC(=S)NC(=O)CC(C)C)cc3)sc2c1,1,1.39,78.7,114.0,-0.4
CC(C)NC(=O)Cn1cc(C(=O)C2CC2)c2ccccc21,1.1,0.96,-11.0,108.0,-6.8
CC(=O)c1ccc(OC(=O)C2c3ccccc3Oc3ccccc32)cc1,1.1,0.92,-3.6,98.7,-6.3
CSc1ccccc1NC(=O)Nc1ccc(Cl)cc1,0.9,1.88,17.7,98.8,11.6
Cc1nc(NC(=S)Nc2ccccc2)sc1C,0.8,4.75*,140.4*,124.3,24.5
Nc1nc2ccccc2n1C(=O)c1ccc(F)cc1,0.1,3.17,187.8*,81.3,91.0*
CC(C)N=C1NN=C(c2ccc(Cl)c(Cl)c2)CS1,0.4,8.58*,171.7*,135.5*,63.6*
CC(C)(C)C(=O)/C(=C/c1ccncc1)n1cncn1,1,0.15,-58.2,85.6,-4.6
COc1ccccc1CCc1nnc(CCC(=O)N(C)Cc2ccncc2C)o1,1.1,1.1,18.1,94.9,-8.2
CC1(C)CC(=O)c2cnc(N3CCN(c4ccccc4)CC3)nc2C1,1,0.67,2.1,92.1,-1.5
C/C(=N/OC(=O)c1ccc(F)cc1)c1ccc(C)cc1,0.3,1.92,-3.8,101.6,70.0*
CN(CCCN1CCOCC1)Cc1cn(C)nc1-c1ccccc1F,1,1,3.9,105.7,-2.2
CN(C)CCCN(C(=O)c1cccs1)c1nc(-c2ccccc2)cs1,1.1,1.73,23.3,90.7,-5.8
N/C(=N\OC(=O)/C=C/c1ccccc1)c1ccccc1,0.1,5.86*,136.4*,137.7*,85.4*
